Measured values as given in paper PMC8122083 (ACS infectious diseases, 2021).
In brackets after ≈: the same amount, converted by molar mass. Like-named read-outs stand apart in the source and are kept apart here.

What was measured:
Cytotoxicity assay = assay type: cell-based; settings: human, FaDu cells
Method in brief: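 FaDu cells, maintained per ATCC protocols, were seeded in EMEM with 10% FBS at 3 x 10^5 cells/ml and grown 24 h at 37°C, 5% CO2. Medium was replaced with two-fold serial dilutions of test compound in fresh medium for 72 h, then with FBS-free EMEM plus resazurin (final 0.15 mM) for 3-5 h. Fluorescence read at ex 540/em 590 nm. IC50 fitted from percent inhibition versus growth controls, converted to pIC50, and reported as mean ± S.E.M.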

H. pylori SS1 [1] = assay: H. pylori IC50 dose response; assay type: cell-based; settings: for IC50: Helicobacter pylori; for fold greater potency than compound 1: H. pylori SS1; for fold increase in potency: SS1 (stated for both strains), lead compounds relative to hits
H. pylori ATCC 43504 = assay: H. pylori IC50 dose response; assay type: cell-based; settings: for IC50: Helicobacter pylori; for fold increase in potency: ATCC 43504 (stated for both strains), lead compounds relative to hits
H. pylori SS1 [2] = assay: ex vivo H. pylori infection model; design: species or system mouse; settings: 0.6 μg/mL (1.6μM), 24 hours
Solubility = assay type: physicochemical
Mouse pharmacokinetics = assay type: in vivo, mice
H. pylori = H. pylori murine infection model; assay type: in vivo, mouse; settings: compared to metronidazole control
[3] = test system: panel of representative Gram-negative and Gram-positive species, including commensals; assay: MIC against panel of representative Gram-negative and Gram-positive species; assay type: cell-based
[4] = test system: H. pylori HM-274 resistant isolates; assay: MIC of spontaneous resistant mutants of H. pylori HM-274; assay type: cell-based; settings: two spontaneous mutants selected at twice the MIC of 28
[5] = SS1, read-out: H. pylori SS1 pIC50 (converted)
[6] = ATCC43504, read-out: H. pylori ATCC 43504 pIC50 (converted)

| SMILES | IC50 at 72 h (Cytotoxicity assay) | IC50 (H. pylori SS1 [1]; [5]) | IC50 (H. pylori ATCC 43504; [6]) | also measured |
| --- | --- | --- | --- | --- |
| CN(CCCO)c1ncnc2sc(-c3ccccc3)cc12 [Compound 8, 3-(methyl(6-phenylthieno[2,3-d]pyrimidin-4-yl)amino)propan-1-ol] | 100 µM | 6310 nM | 15800 nM | – |
| OCCNc1ncnc2sc(-c3ccccc3)cc12 [Compound 9, 2-((6-phenylthieno[2,3-d]pyrimidin-4-yl)amino)ethan-1-ol] | 100 µM | 2000 nM | 5010 nM | – |
| CC(CO)Nc1ncnc2sc(-c3ccccc3)cc12 (centres unmarked) [Compound 10, 2-((6-phenylthieno[2,3-d]pyrimidin-4-yl)amino)propan-1-ol] | 100 µM | 79.4 nM | 39.8 nM | fold greater potency than compound 1 (H. pylori SS1 [1]): 20 fold; fold increase in potency over compound 1 (H. pylori ATCC 43504; ATCC43504): 37 fold |
| CC(O)CNc1ncnc2sc(-c3ccccc3)cc12 (centres unmarked) [Compound 11, 1-((6-phenylthieno[2,3-d]pyrimidin-4-yl)amino)propan-2-ol] | 63.1 µM | 398 nM | 1000 nM | fold greater potency than compound 1 (H. pylori SS1 [1]): 4 fold; fold increase in potency over compound 1 (H. pylori ATCC 43504; ATCC43504): less than 2 fold |
| C[C@@H](CO)Nc1ncnc2sc(-c3ccccc3)cc12 [Compound 12, (S)-2-((6-phenylthieno[2,3-d]pyrimidin-4-yl)amino)propan-1-ol] | 251 µM | 2510 nM | 5010 nM | – |
| C[C@H](CO)Nc1ncnc2sc(-c3ccccc3)cc12 [Compound 13, (R)-2-((6-phenylthieno[2,3-d]pyrimidin-4-yl)amino)propan-1-ol] | 31.6 µM | 31.6 nM | 158 nM | fold greater potency than compound 1 (H. pylori SS1 [1]): 56 fold |
| COCC(C)Nc1ncnc2sc(-c3ccccc3)cc12 (centres unmarked) [Compound 14, N-(1-methoxypropan-2-yl)-6-phenylthieno[2,3-d]pyrimidin-4-amine] | 31.6 µM | 398 nM | 1260 nM | fold less potent than compound 10 (H. pylori ATCC 43504; ATCC43504): 29 fold |
| OCCCCNc1ncnc2sc(-c3ccccc3)cc12 [Compound 15, 4-((6-phenylthieno[2,3-d]pyrimidin-4-yl)amino)butan-1-ol] | 126 µM | 316 nM | 1580 nM | – |
| CCC(CO)Nc1ncnc2sc(-c3ccccc3)cc12 (centres unmarked) [Compound 16, 2-((6-phenylthieno[2,3-d]pyrimidin-4-yl)amino)butan-1-ol] | 39.8 µM | 20 nM | 100 nM | – |
| CCC(O)CNc1ncnc2sc(-c3ccccc3)cc12 (centres unmarked) [Compound 17, 1-((6-phenylthieno[2,3-d]pyrimidin-4-yl)amino)butan-2-ol] | 39.8 µM | 251 nM | 794 nM | – |
| CC(C)C(CO)Nc1ncnc2sc(-c3ccccc3)cc12 (centres unmarked) [Compound 18, 3-methyl-2-((6-phenylthieno[2,3-d]pyrimidin-4-yl)amino)butan-1-ol] | 50.1 µM | 794 nM | 3160 nM | – |
| COc1ccc(CCNc2ncnc3sc(-c4ccccc4)cc23)cc1OC [Compound 19, N-(3,4-dimethoxyphenethyl)-6-phenylthieno[2,3-d]pyrimidin-4-amine] | 126 µM | 39.8 nM | 158 nM | fold improved potency over compound 2 (H. pylori ATCC 43504; ATCC43504): 11 fold; IC50 (H. pylori ATCC 43504; ATCC43504): 160 nM |
| Cc1ccc(CCNc2ncnc3sc(-c4ccccc4)cc23)cc1C [Compound 20, N-(3,4-dimethylphenethyl)-6-phenylthieno[2,3-d]pyrimidin-4-amine] | < 15.8 µM | 501 nM | 79.4 nM | – |
| c1ccc(-c2cc3c(NCCc4ccncc4)ncnc3s2)cc1 [Compound 21, 6-phenyl-N-(2-(pyridin-4-yl)ethyl)thieno[2,3-d]pyrimidin-4-amine] | 126 µM | 1260 nM | 2510 nM | – |
| c1ccc(-c2cc3c(NCCc4cccnc4)ncnc3s2)cc1 [Compound 22, 6-phenyl-N-(2-(pyridin-3-yl)ethyl)thieno[2,3-d]pyrimidin-4-amine] | 100 µM | 3160 nM | 6310 nM | – |
| COc1cccc(CNc2ncnc3sc(-c4ccccc4)cc23)c1OC [Compound 23, N-(2,3-dimethoxybenzyl)-6-phenylthieno[2,3-d]pyrimidin-4-amine] | 25.1 µM | 501 nM | 1580 nM | – |
| COc1ccc(CC(CO)Nc2ncnc3sc(-c4ccccc4)cc23)cc1 (centres unmarked) [Compound 24, 3-(4-methoxyphenyl)-2-((6-phenylthieno[2,3-d]pyrimidin-4-yl)amino)propan-1-ol] | 15.8 µM | 251 nM | 126 nM | – |
| COc1ccc(C(CO)Nc2ncnc3sc(-c4ccccc4)cc23)cc1 (centres unmarked) [Compound 25, 2-(4-methoxyphenyl)-2-((6-phenylthieno[2,3-d]pyrimidin-4-yl)amino)ethan-1-ol] | 398 µM | 20 nM | 20 nM | effectiveness in ex vivo model (H. pylori SS1 [2]): highly effective; samples with colony counts below the limit of detection (H. pylori SS1 [2]; 10 samples): 6 of the 10; solubility (Solubility): 1 µM (≈ 0.377 µg/mL); exposure upon oral dosing (Mouse pharmacokinetics; mice, oral (PO), compared with IP): lower exposure; AUC (Mouse pharmacokinetics; mouse, plasma, ip, 50 mg/kg): 31900 ng·h/mL; efficacy in H. pylori murine infection model (H. pylori; 25 mg/kg (IP)): did not show efficacy; efficacy in H. pylori murine infection model (H. pylori; 50 mg/kg (IP)): did not show efficacy; efficacy in H. pylori murine infection model (H. pylori; 50 mg/kg (PO)): did not show efficacy; MIC [3]: ≥ 16 µg/mL; fold increase in potency (H. pylori SS1 [1]): > 69 fold; fold increase in potency (H. pylori ATCC 43504): > 69 fold; IC50 (H. pylori ATCC 43504; ATCC43504): 21 nM |
| COc1ccc([C@H](CO)Nc2ncnc3sc(-c4ccccc4)cc23)cc1 [Compound 26, (R)-2-(4-methoxyphenyl)-2-((6-phenylthieno[2,3-d]pyrimidin-4-yl)amino)ethan-1-ol] | 15.8 µM | 6.31 nM | 10 nM | MIC [3]: ≥ 16 µg/mL; IC50 (H. pylori SS1 [1]; SS1): 6.8 nM; fold increase in potency (H. pylori SS1 [1]): > 69 fold; fold increase in potency (H. pylori ATCC 43504): > 69 fold; IC50 (H. pylori ATCC 43504; ATCC43504): 10 nM |
| COc1ccc([C@@H](CO)Nc2ncnc3sc(-c4ccccc4)cc23)cc1 [Compound 27, (S)-2-(4-methoxyphenyl)-2-((6-phenylthieno[2,3-d]pyrimidin-4-yl)amino)ethan-1-ol] | 50.1 µM | 100 nM | 50.1 nM | IC50 (H. pylori SS1 [1]; SS1): 110 nM; IC50 (H. pylori ATCC 43504; ATCC43504): 53 nM |
| OC[C@H](Nc1ncnc2sc(-c3ccccc3)cc12)c1ccccc1 [Compound 28, (R)-2-phenyl-2-((6-phenylthieno[2,3-d]pyrimidin-4-yl)amino)ethan-1-ol] | < 20 µM | 10 nM | 25.1 nM | MIC of resistant isolates relative to wildtype [4]: 8 fold; MIC [3]: ≥ 16 µg/mL; IC50 (H. pylori ATCC 43504; ATCC43504): 23 nM |
| COc1ccc([C@H](CO)Nc2ncnc3sc(-c4ccccc4)cc23)c(F)c1 [Compound 29, (R)-2-(2-fluoro-4-methoxyphenyl)-2-((6-phenylthieno[2,3-d]pyrimidin-4-yl)amino)ethan-1-ol] | 31.6 µM | 12.6 nM | 20 nM | MIC [3]: ≥ 16 µg/mL |
| COc1ccc([C@H](CO)Nc2ncnc3sc(-c4ccccc4)cc23)cc1F [Compound 30, (R)-2-(3-fluoro-4-methoxyphenyl)-2-((6-phenylthieno[2,3-d]pyrimidin-4-yl)amino)ethan-1-ol] | 31.6 µM | 12.6 nM | 15.8 nM | MIC [3]: ≥ 16 µg/mL |
| COc1ccc([C@H](CN)Nc2ncnc3sc(-c4ccccc4)cc23)cc1F [Compound 31, (R)-1-(3-fluoro-4-methoxyphenyl)-N^1-(6-phenylthieno[2,3-d]pyrimidin-4-yl)ethane-1,2-diamine] | 50.1 µM | 1000 nM | 3160 nM | MIC [3]: ≥ 16 µg/mL; fold increase in H. pylori IC50 on substituting hydroxyl for primary amine (H. pylori SS1 [1]; SS1, relative to 30): > 79 fold; fold increase in H. pylori IC50 on substituting hydroxyl for primary amine (H. pylori ATCC 43504; ATCC 43504, relative to 30): > 79 fold |
| Cc1sc2ncnc(N[C@@H](CO)c3ccccc3)c2c1C [Compound 37, (R)-2-((5,6-dimethylthieno[2,3-d]pyrimidin-4-yl)amino)-2-phenylethan-1-ol] | < 20 µM | 631 nM | 6310 nM | – |
| Cc1c(-c2ccccc2)sc2ncnc(N[C@@H](CO)c3ccccc3)c12 [Compound 38, (R)-2-((5-methyl-6-phenylthieno[2,3-d]pyrimidin-4-yl)amino)-2-phenylethan-1-ol] | 20 µM | 50.1 nM | 316 nM | – |
| Cc1sc2ncnc(N[C@@H](CO)c3ccccc3)c2c1-c1ccccc1 [Compound 39, (R)-2-((6-methyl-5-phenylthieno[2,3-d]pyrimidin-4-yl)amino)-2-phenylethan-1-ol] | 126 µM | 7940 nM | 15800 nM | – |
| OC[C@H](Nc1ncnc2scc(-c3ccccc3)c12)c1ccccc1 [Compound 40, (R)-2-phenyl-2-((5-phenylthieno[2,3-d]pyrimidin-4-yl)amino)ethan-1-ol] | 31.6 µM | 501 nM | 3980 nM | – |
